Source: article PMC4201344 (ACS Chemical Biology, 2014)
Residue numbers refer to the chain shown, from its start. Entries after “also recorded” stand apart in the source; their conditions may differ.

Columns and labels:
Type in all cases: cell-based, C. elegans
Settings in all cases: glutamate
GluClβ T6′S = GluClβ T6′S (Caenorhabditis elegans, UniProt Q17328, T283S); assay: two-electrode voltage clamp, Xenopus laevis oocytes
GluClβ L9′A = GluClβ L9′A (Caenorhabditis elegans, UniProt Q17328, L286A); assay: two-electrode voltage clamp, Xenopus laevis oocytes
Sequence of GluClβ L9′A (Q17328 23-434 L286A): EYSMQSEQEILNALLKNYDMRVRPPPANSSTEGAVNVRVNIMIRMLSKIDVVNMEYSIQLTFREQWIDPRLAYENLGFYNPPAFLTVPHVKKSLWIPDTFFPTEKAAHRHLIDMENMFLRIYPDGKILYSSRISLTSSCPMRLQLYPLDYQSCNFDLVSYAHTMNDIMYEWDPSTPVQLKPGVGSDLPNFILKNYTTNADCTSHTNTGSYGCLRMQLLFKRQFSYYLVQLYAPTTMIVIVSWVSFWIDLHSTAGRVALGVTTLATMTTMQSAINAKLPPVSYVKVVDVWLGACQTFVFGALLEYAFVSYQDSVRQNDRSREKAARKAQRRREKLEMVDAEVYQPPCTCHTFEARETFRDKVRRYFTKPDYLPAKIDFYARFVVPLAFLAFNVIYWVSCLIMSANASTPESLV
In short: (§1)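 C. elegans GluClβ (mammalian codon-optimised) in pGEMhe, mutated by QuikChange; T7 mRNA. […] Voltage clamp at −60 mV in Ca-free ND96, pH 7.5. […] Peak currents taken from baseline, normalised, averaged per concentration, and fit to Hill equation (EC50, nH).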

GluClβ T13′S = GluClβ T13′S (Caenorhabditis elegans, UniProt Q17328, T290S); assay: as above
Sequence of GluClβ T13′S (Q17328 23-434 T290S): as the sequence (Q17328 23-434 L286A) above, with A264L, T268S counted along it
In short: as §1

GluClβ A17′G = GluClβ A17′G (Caenorhabditis elegans, UniProt Q17328, A294G); assay: as above
Sequence of GluClβ A17′G (Q17328 23-434 A294G): as the sequence (Q17328 23-434 L286A) above, with A264L, A272G counted along it
In short: as §1

GluClβ A17′T = target: T1, GluClβ A17′T (Caenorhabditis elegans, UniProt Q17328, A294T); assay: two-electrode voltage clamp, Xenopus laevis oocytes
T1 sequence (Q17328 23-434 A294T): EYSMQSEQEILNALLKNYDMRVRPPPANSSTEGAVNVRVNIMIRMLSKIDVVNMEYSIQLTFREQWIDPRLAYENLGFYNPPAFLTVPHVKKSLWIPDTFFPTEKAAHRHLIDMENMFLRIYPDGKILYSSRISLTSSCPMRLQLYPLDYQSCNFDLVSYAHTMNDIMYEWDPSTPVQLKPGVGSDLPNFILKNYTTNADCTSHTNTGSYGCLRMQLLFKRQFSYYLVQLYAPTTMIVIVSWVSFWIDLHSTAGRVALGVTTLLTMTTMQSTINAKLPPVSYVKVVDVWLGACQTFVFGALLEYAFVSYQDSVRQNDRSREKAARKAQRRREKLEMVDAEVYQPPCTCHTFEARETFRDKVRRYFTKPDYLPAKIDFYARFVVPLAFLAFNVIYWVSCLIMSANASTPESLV

GluClβ A20′T = target: T2, GluClβ A20′T (Caenorhabditis elegans, UniProt Q17328, A297T); assay: as above
T2 sequence (Q17328 23-434 A297T): T1 sequence (Q17328 23-434 A294T) with T272A, A275T

[1] = target: GluClβ with α signal peptide, T6′S (Caenorhabditis elegans, UniProt Q17328, T283S); assay: two-electrode voltage clamp, Xenopus laevis oocytes
Sequence of GluClβ with α signal peptide, T6′S (Q17328 23-434 T283S): as the sequence (Q17328 23-434 L286A) above, with T261S, A264L counted along it
In short: as §1

[2] = target: T3, GluClβ with α signal peptide, T6′S, F96TAG Phe (Caenorhabditis elegans, UniProt Q17328, T283S); assay: two-electrode voltage clamp, Xenopus laevis oocytes, nonsense suppression
T3 sequence (Q17328 23-434 T283S): T1 sequence (Q17328 23-434 A294T) with T261S, T272A
In short: (§2)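 Site-specific TAG codon, read by 74mer THG73 tRNA ligated to dCA-acylated amino acid; NVOC removed by 5 min xenon-lamp irradiation just before injection. Oocytes coinjected with 37.5 ng mRNA plus ~1 μg/μL tRNA at 48 and 24 h pre-recording; unacylated 76mer tRNA served as read-through control.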

[3] = test system: GluClβ with α signal peptide, T6′S, F96TAG F2–Phe; assay: two-electrode voltage clamp, Xenopus laevis oocytes, nonsense suppression
[4] = test system: GluClβ with α signal peptide, T6′S, Y156TAG OMe–Phe; assay: two-electrode voltage clamp, Xenopus laevis oocytes, nonsense suppression
In short: as §2

[5] = test system: GluClβ with α signal peptide, T6′S, Y156TAG F1–Phe; assay: two-electrode voltage clamp, Xenopus laevis oocytes, nonsense suppression
[6] = test system: GluClβ T6′S, Y206TAG Br–Phe; assay: as above
GluClβ T6′S, R40A = GluClβ T6′S, R40A (Caenorhabditis elegans, UniProt Q17328, R66A/T283S); assay: two-electrode voltage clamp, Xenopus laevis oocytes
Sequence of GluClβ T6′S, R40A (Q17328 23-434 R66A/T283S): as the sequence (Q17328 23-434 L286A) above, with R44A, T261S, A264L counted along it

GluClβ T6′S, Y206A = GluClβ T6′S, Y206A (Caenorhabditis elegans, UniProt Q17328, T283S/Y232A); assay: two-electrode voltage clamp, Xenopus laevis oocytes
Sequence of GluClβ T6′S, Y206A (Q17328 23-434 Y232A/T283S): as the sequence (Q17328 23-434 L286A) above, with Y210A, T261S, A264L counted along it
In short: as §1

GluClβ Y206 3,5-Me2-Phe = assay: two-electrode voltage clamp, Xenopus laevis oocytes, nonsense suppression
In short: as §2

Sequence of GluClβ T6′S (Q17328 23-434 T283S): as the sequence (Q17328 23-434 L286A) above, with T261S, A264L counted along it

Hill (GluClβ T6′S): 2.4 ± 0.3
EC50 (GluClβ L9′A): constitutively active
EC50 (GluClβ A17′G): > 5000 µM
EC50 (GluClβ A17′T): 58 ± 1 µM
Hill (GluClβ A17′T): 2.8 ± 0.1
Imax (GluClβ A17′T): 0.3–13 μA
EC50 (GluClβ A20′T): 110 ± 20 µM
Hill (GluClβ A20′T): 1.7 ± 0.1
Imax (GluClβ A20′T): 0.5–48 μA
Hill [1]: 2.7 ± 0.2
EC50 [2]: 12 ± 1 µM
Hill [2]: 2.8 ± 0.3
Imax [2]: 0.1–4 μA
EC50 [3]: 4.7 ± 0.1 µM
EC50 [5]: 14000 ± 1000 µM
EC50 [6]: 980 ± 30 µM
EC50 (GluClβ T6′S, R40A): 1100 ± 100 µM
Hill (GluClβ T6′S, R40A): 2.1 ± 0.1
EC50 (GluClβ T6′S, Y206A): no response
receptor function (GluClβ Y206 3,5-Me2-Phe): nonfunctional
Compound: N[C@@H](CCC(=O)O)C(=O)O [glutamate]
EC50 (GluClβ T13′S): not functional; also recorded: no response
Hill [3]: 4.1 ± 0.5
Imax [3]: 0.04–1 μA
EC50 [4]: nonfunctional; also recorded: no response
Hill [5]: 2.0 ± 0.1
Imax [5]: 0.1–5 μA
Hill [6]: 2.5 ± 0.1
Imax [6]: 0.08–6 μA
